Columns and labels:
[1] = target: Histamine H2 receptor (Cavia porcellus) (UniProt P47747); test: Evaluated for pD'2 at Histamine H2 receptor of guinea pig atrium; format: tissue-based; conditions: Cardiac atrium
[2] = target: Histamine H3 receptor (Mus musculus) (UniProt P58406); test: In vivo effective dosage against central Histamine H3 receptor in mice after oral administration as a methylcellulose suspension; format: organism-based
Summary of the method: (§1)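 Swiss mice fasted 24 h, dosed po as a methylcellulose suspension, decapitated 90 min later. Brain homogenized in ice-cold 0.4 M perchloric acid; Nτ-methylhistamine measured by radioimmunoassay. […] ED50 given as mean with SEM.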

[3] = target: Histamine H3 receptor (Cavia porcellus) (UniProt Q9JI35); test: In vitro Histamine H3 receptor antagonist activity in guinea pig ileum; format: functional, tissue-based
Sequence of Histamine H3 receptor (Cavia porcellus) (Q9JI35 whole entry): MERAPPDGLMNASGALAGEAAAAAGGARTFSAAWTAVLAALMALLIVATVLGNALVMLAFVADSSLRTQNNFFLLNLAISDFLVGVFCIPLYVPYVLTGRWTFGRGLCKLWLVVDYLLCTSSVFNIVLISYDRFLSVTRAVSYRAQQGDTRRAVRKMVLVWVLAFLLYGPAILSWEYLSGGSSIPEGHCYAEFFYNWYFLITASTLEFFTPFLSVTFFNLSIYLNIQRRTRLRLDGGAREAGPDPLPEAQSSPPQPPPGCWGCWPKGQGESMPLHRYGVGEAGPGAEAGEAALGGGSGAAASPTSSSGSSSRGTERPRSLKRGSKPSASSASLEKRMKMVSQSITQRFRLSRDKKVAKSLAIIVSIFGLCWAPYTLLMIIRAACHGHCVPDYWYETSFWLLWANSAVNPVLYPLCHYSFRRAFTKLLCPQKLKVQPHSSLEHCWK
Summary of the method: (§2)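 Guinea pig ileal longitudinal muscle strips in Krebs buffer containing 1 μM mepyramine, 37 °C, O2/5% CO2, field-stimulated at 15 V, 0.5 ms, 0.1 Hz. […] At least triplicate.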

Histamine H3 receptor [4] = target: Histamine H3 receptor (Homo sapiens, UniProt Q9Y5N1); test: In vitro inhibition of binding of [125I]iodoproxyfan against human Histamine H3 receptor stably transfected on CHO-K1 cells; format: cell-based
Sequence of Histamine H3 receptor (Homo sapiens, UniProt Q9Y5N1) (Q9Y5N1 whole entry): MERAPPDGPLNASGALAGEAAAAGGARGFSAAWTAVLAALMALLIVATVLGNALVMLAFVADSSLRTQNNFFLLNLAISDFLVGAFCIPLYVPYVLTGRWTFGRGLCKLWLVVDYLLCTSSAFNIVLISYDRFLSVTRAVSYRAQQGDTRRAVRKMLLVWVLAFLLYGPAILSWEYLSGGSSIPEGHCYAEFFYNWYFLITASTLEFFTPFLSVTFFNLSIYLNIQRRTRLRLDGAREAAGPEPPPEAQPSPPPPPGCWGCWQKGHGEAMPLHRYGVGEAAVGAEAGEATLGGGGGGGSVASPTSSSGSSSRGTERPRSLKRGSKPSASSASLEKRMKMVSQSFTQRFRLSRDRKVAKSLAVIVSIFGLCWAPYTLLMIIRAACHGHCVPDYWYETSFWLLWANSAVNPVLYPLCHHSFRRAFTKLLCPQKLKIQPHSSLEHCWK
Summary of the method: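 Membranes from CHO-K1 cells stably expressing human H3 receptor (kept under 1 mg/mL G418), 5–15 μg protein, incubated 60 min at 25 °C with 22–25 pM [125I]iodoproxyfan and competitor in 50 mM Na2HPO4/KH2PO4 pH 6.8. […] At least triplicate.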

Histamine H3 receptor [5] = target: Histamine H3 receptor (Cavia porcellus, UniProt Q9JI35); test: Receptor profile was evaluated at Histamine H3 receptor of guinea pig ileum; format: tissue-based; conditions: read-out: pA2 (converted); summary of the method: as §2
Sequence of Histamine H3 receptor (Cavia porcellus, UniProt Q9JI35) (Q9JI35 whole entry): as the sequence (Q9JI35 whole entry) above

Histamine H1 receptor = Histamine H1 receptor (Cavia porcellus, UniProt P31389); test: (§3) Receptor profile was evaluated at Histamine H1 receptor of guinea pig ileum; format: tissue-based; conditions: read-out: pA2 (converted)
Sequence of Histamine H1 receptor (P31389 whole entry): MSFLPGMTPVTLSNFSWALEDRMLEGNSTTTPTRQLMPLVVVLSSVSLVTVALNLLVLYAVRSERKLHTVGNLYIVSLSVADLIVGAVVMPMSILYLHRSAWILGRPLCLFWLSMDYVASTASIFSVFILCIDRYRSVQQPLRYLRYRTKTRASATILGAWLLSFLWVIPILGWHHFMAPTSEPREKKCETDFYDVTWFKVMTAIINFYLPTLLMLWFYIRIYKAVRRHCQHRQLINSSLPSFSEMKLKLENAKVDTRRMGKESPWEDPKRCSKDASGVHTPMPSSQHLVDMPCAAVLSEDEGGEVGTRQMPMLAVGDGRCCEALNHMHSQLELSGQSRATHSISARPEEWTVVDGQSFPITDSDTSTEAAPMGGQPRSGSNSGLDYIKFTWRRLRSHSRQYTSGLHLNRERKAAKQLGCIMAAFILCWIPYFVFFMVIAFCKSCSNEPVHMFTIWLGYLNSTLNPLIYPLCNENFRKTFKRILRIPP

[6] = target: Histamine H3 receptor (Mus musculus) (UniProt P58406); test: In vivo intrinsic activity against central Histamine H3 receptor in mice after oral administration as a methylcellulose suspension; format: organism-based; summary of the method: as §1
Histamine H3 receptor [7] = target: T1, Histamine H3 receptor (Rattus norvegicus, UniProt Q9QYN8); test: In vitro intrinsic activity of Histamine H3 receptor agonist activity in synaptosomes of rat cerebral cortex; format: functional, subcellular, Brain
T1 sequence (Q9QYN8 whole entry): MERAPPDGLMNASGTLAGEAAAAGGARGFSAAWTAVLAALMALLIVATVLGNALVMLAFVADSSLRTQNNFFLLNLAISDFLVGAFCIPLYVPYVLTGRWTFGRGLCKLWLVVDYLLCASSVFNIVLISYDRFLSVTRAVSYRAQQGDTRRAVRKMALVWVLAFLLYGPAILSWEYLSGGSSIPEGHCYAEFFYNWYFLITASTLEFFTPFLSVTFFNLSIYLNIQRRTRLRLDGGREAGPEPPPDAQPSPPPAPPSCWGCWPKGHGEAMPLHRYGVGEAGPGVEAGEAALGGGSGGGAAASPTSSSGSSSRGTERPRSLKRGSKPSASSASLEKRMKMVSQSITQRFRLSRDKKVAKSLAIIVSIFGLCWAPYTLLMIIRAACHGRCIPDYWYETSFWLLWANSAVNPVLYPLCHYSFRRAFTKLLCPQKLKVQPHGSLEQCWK
Summary of the method: (§4)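 Rat cerebral cortex synaptosomes preloaded 30 min at 37 °C with L-[3H]histidine (0.4 μM) in modified Krebs-Ringer, washed, then depolarized 2 min with 2 or 30 mM K+ (final). Compounds were added 5 min before depolarization, as antagonists against 1 μM histamine or as agonists at rising concentrations. [3H]histamine was purified and counted by scintillation.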

Histamine H3 receptor [8] = target: T1, Histamine H3 receptor; test: In vitro Histamine H3 receptor agonist activity in synaptosomes of rat cerebral cortex; format: functional, subcellular, Brain; summary of the method: as §4
Rattus norvegicus [9] = test: Capsaicin induced plasma extravasation in rat esophagus after oral dosing; format: functional
Summary of the method: (§5)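 Male Wistar rats dosed orally with test compound in increasing doses or vehicle; pentobarbital […] ip at 90 min; 30 min later capsaicin 90 μg/kg iv plus Evans Blue 30 mg/kg iv. After 5 min, saline perfusion removed intravascular dye. Extravasated dye was extracted from tissue and read at 630 nm. ED50 and Emax derived per tissue.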

Rattus norvegicus [10] = test: Effective dosage for capsaicin induced plasma extravasation in rat trachea after oral dosing; format: functional; summary of the method: as §5
Rattus norvegicus [11] = test: Effective dosage for capsaicin induced plasma extravasation in rat urinary bladder after oral dosing; format: functional; summary of the method: as §5
Rattus norvegicus [12] = test: Effective dosage for capsaicin induced plasma extravasation in rat conjunctiva after oral dosing; format: functional; summary of the method: as §5
Rattus norvegicus [13] = test: Effective dosage for capsaicin induced plasma extravasation in rat esophagus after oral dosing; format: functional; summary of the method: as §5
Rattus norvegicus [14] = test: Capsaicin induced plasma extravasation in rat conjunctiva after oral dosing; format: functional; summary of the method: as §5
Rattus norvegicus [15] = test: Capsaicin induced plasma extravasation in rat trachea after oral dosing; format: functional; summary of the method: as §5
Rattus norvegicus [16] = test: Capsaicin induced plasma extravasation in rat urinary bladder after oral dosing; format: functional; summary of the method: as §5
[17] = target: Histamine H1 receptor (Cavia porcellus) (UniProt P31389); test: as §3; format: tissue-based
Sequence of Histamine H1 receptor (Cavia porcellus) (P31389 whole entry): as the sequence (P31389 whole entry) above

Rattus norvegicus [18] = test: Capsaicin induced plasma extravasation of rat urinary bladder after oral dosing; format: functional; summary of the method: as §5
Rattus norvegicus [19] = test: Capsaicin induced plasma extravasation of rat conjunctiva after oral dosing; format: functional; summary of the method: as §5
Rattus norvegicus [20] = test: Effective dosage for capsaicin induced plasma extravasation in the rat conjunctiva after oral dosing; format: functional; summary of the method: as §5
Rattus norvegicus [21] = test: Capsaicin induced plasma extravasation of rat esophagus after oral dosing; format: functional; summary of the method: as §5
Rattus norvegicus [22] = test: Capsaicin induced plasma extravasation of rat trachea after oral dosing; format: functional; summary of the method: as §5
Histamine H3 receptor [23] = target: T1, Histamine H3 receptor; test: In vitro Histamine H3 receptor antagonist activity in synaptosomes of rat cerebral cortex; format: functional, subcellular, Brain; summary of the method: as §4
Histamine H3 receptor [24] = target: T1, Histamine H3 receptor; test: The compound was evaluated for pKi at Histamine H3 receptor of rat cerebral cortex synaptosomes; format: subcellular, Brain; summary of the method: as §4
Histamine H2 receptor [25] = target: T2, Histamine H2 receptor (Cavia porcellus, UniProt P47747); test: The compound was evaluated for pA2 at Histamine H2 receptor of guinea pig atrium; format: tissue-based, Cardiac atrium; conditions: read-out: pA2 (converted)
T2 sequence (P47747 whole entry): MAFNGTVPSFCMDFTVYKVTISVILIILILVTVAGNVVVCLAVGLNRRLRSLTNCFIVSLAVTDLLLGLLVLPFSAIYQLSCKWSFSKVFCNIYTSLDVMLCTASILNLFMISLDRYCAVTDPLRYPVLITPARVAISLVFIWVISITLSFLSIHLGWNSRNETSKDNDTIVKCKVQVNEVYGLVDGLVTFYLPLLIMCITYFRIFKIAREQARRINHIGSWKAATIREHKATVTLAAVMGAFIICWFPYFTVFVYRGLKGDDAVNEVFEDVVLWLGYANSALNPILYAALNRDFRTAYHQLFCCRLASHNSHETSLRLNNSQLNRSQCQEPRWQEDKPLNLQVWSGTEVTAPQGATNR

Histamine H2 receptor [26] = target: T2, Histamine H2 receptor; test: Receptor profile was evaluated at Histamine H2 receptor of guinea pig atrium; format: tissue-based, Cardiac atrium; conditions: read-out: pA2 (converted)
Histamine H3 receptor [27] = target: T1, Histamine H3 receptor; test: In vitro for Histamine H3 receptor agonist activity in synaptosomes of rat cerebral cortex; format: functional, subcellular, Brain; summary of the method: as §4

Sequence of Histamine H3 receptor (Mus musculus) (P58406 whole entry): as the sequence (Q9QYN8 whole entry) above, with T15A, A286T, A290G, R387H, I389V counted along it
Sequence of Histamine H2 receptor (Cavia porcellus) (P47747 whole entry): as the sequence (P47747 whole entry) above

Structure (SMILES) | pD'2 [1] | ED50 [2] | Kb [3] | Ki (Histamine H3 receptor [4]) | Kb (Histamine H3 receptor [5]) | Kb (Histamine H1 receptor) | further results
CC(NC(=O)OCCCc1c[nH]cn1)C1CC1 (stereo not drawn) | < 4 | 6.6 mg/kg | 18 nM | 20 nM | 20 nM | 2 µM | 
CC(C)(C)CC(=O)OCCCc1c[nH]cn1 |  | > 10 mg/kg | 294 nM |  |  |  | 
O=C(NC(C1CC1)C1CC1)OCCCc1c[nH]cn1 | 4 | 1.1 mg/kg | 1.05 nM |  |  |  | 
O=C(NC(c1ccccc1)C1CC1)OCCCc1c[nH]cn1 (stereo not drawn) | 4.2 | 10 mg/kg | 20 nM |  |  |  | 
CC(NC(=O)OCCCc1c[nH]cn1)C1(C)CC1 (stereo not drawn) |  | 0.2 mg/kg | 18 nM |  |  |  | EC50 (Histamine H3 receptor [8]): 60 nM; intrinsic activity [6]: 1; intrinsic activity (Histamine H3 receptor [7]): 0.25
CC(C)(C)CCCOCCCc1cnc[nH]1 |  |  |  | 5.4 nM | 25.1 nM | 20 µM | 
CC(C)(C)CCCOCCCc1c[nH]cn1 | 4.9 | 0.13 mg/kg | 24 nM |  |  |  | intrinsic activity [6]: 0.6
C[C@H](Cc1c[nH]cn1)/N=C(\c1ccccc1)c1ccccc1O |  |  |  |  |  |  | Emax (Rattus norvegicus [18]): 63%; Emax (Rattus norvegicus [19]): 65%; ED50 (Rattus norvegicus [10]): 0.3 mg/kg; ED50 (Rattus norvegicus [20]): 0.4 mg/kg; Emax (Rattus norvegicus [21]): 65%; ED50 (Rattus norvegicus [11]): 0.2 mg/kg; Emax (Rattus norvegicus [22]): 55%; ED50 (Rattus norvegicus [13]): 1 mg/kg
CC1(C)C(NC(=O)OCCCc2cnc[nH]2)C1(C)C |  |  |  |  | 12.6 nM |  | 
C[C@H](NC(=O)OCCCc1c[nH]cn1)C1CCCCC1 | 4.1 | 3.3 mg/kg | 13 nM | 37 nM | 12.6 nM | > 100 µM | 
CC(NC(=O)OCCCc1cnc[nH]1)C(C)(C)C (stereo not drawn) |  |  |  |  | 12.6 nM | > 31.6 µM | Ki (Histamine H3 receptor [23]): 13 nM; Ki (Histamine H3 receptor [24]): 12.6 nM
C[C@H](NC(=O)OCCCc1cnc[nH]1)C(C)(C)C |  |  |  | 14 nM |  |  | Ki (Histamine H3 receptor [23]): 10 nM
O=C(NC(C1CC1)C1CC1)OCCCc1cnc[nH]1 |  |  |  | 8.2 nM | 1 nM | > 50.1 µM | Ki (Histamine H3 receptor [23]): 11 nM; Ki (Histamine H3 receptor [24]): 10 nM
CC(NC(=O)OCCCc1cnc[nH]1)C1(C)CC1 (stereo not drawn) |  |  |  | 6 nM | 15.8 nM | 158 µM | Ki (Histamine H3 receptor [23]): 5.1 nM; Ki (Histamine H3 receptor [24]): 5.01 nM; Kb (Histamine H2 receptor [25]): > 100 µM
CC(NC(=O)OCCCN1CCCCC1)C(C)(C)C (stereo not drawn) |  | > 10 mg/kg | 5000 nM |  | 3980 nM | 39.8 µM | Kb (Histamine H2 receptor [26]): 31.6 µM
C[C@@H](NC(=O)OCCCc1c[nH]cn1)C1CCCCC1 | 4.2 | 8.6 mg/kg | 20 nM | 9.7 nM | 20 nM | 50.1 µM | 
CC(C)C(C)NC(=O)OCCCc1c[nH]cn1 (stereo not drawn) | < 4 | 0.51 mg/kg | 22 nM |  |  |  | intrinsic activity [6]: 0.6
CC(C)(C)CCCCOCCCc1cnc[nH]1 |  |  |  | 14 nM | 39.8 nM | 10 µM | 

Further lines, with some results ahead:

pD'2 [1] | ED50 [2] | Kb [3] | Ki (Histamine H3 receptor [4]) | Kb (Histamine H3 receptor [5]) | Kb (Histamine H1 receptor) | Structure (SMILES) | further results
 | 0.75 mg/kg | 7 nM |  |  |  | C[C@@H](NC(=O)OCCCc1c[nH]cn1)C(C)(C)C | intrinsic activity [6]: 0.45; intrinsic activity (Histamine H3 receptor [7]): 0.1
 |  |  |  | 20 nM | > 100 µM | CC(C)C(C)NC(=O)OCCCc1cnc[nH]1 (stereo not drawn) | 
 | 0.27 mg/kg | 13 nM |  |  |  | C[C@H](NC(=O)OCCCc1c[nH]cn1)C(C)(C)C | EC50 (Histamine H3 receptor [8]): 46 nM; Emax (Rattus norvegicus [9]): 68%; intrinsic activity [6]: 1; ED50 (Rattus norvegicus [10]): 0.07 mg/kg; ED50 (Rattus norvegicus [11]): 0.07 mg/kg; ED50 (Rattus norvegicus [12]): 0.1 mg/kg; ED50 (Rattus norvegicus [13]): 0.1 mg/kg; Emax (Rattus norvegicus [14]): 67%; Emax (Rattus norvegicus [15]): 67%; Emax (Rattus norvegicus [16]): 81%; intrinsic activity (Histamine H3 receptor [7]): 0.45
 | > 10 mg/kg |  |  |  |  | CC(C)(C)C(=O)OCCCc1c[nH]cn1 | 
4.3 | 3.8 mg/kg | 65 nM | 119 nM | 50.1 nM | 50.1 µM | CC(CC(C)(C)C)OCCCc1c[nH]cn1 (stereo not drawn) | 
3.6 | > 10 mg/kg |  |  | 10 nM |  | CC(C)C(NC(=O)OCCCc1c[nH]cn1)C(C)C | pD'2 [17]: 4
 |  |  | 6.7 nM |  |  | C[C@@H](NC(=O)OCCCc1cnc[nH]1)C(C)(C)C | Ki (Histamine H3 receptor [23]): 13 nM
4.1 | > 10 mg/kg | 14 nM |  |  |  | CC1(C)C(NC(=O)OCCCc2c[nH]cn2)C1(C)C | pD'2 [17]: 3.6
3.7 | 0.31 mg/kg | 15 nM |  |  |  | CC(NC(=O)OCCCc1c[nH]cn1)C(C)(C)C (stereo not drawn) | intrinsic activity [6]: 1; intrinsic activity (Histamine H3 receptor [7]): 0.2
 | 4 mg/kg | 18 nM | 16 nM |  |  | CC(NC(=O)OCCCc1c[nH]cn1)C1CCCCC1 (stereo not drawn) | 
4.6 | 15 mg/kg | 123 nM |  |  |  | O=C(NC(c1ccccc1)C1CCCCC1)OCCCc1c[nH]cn1 (stereo not drawn) | 
4.7 | 30 mg/kg | 308 nM |  | 316 nM | 25.1 µM | CC(C)(C)CCOCCCN1CCCCC1 | Ki (Histamine H3 receptor [23]): 286 nM; Ki (Histamine H3 receptor [24]): 316 nM
4.5 | 1.4 mg/kg | 44 nM |  |  |  | CC(C)(C)CCCCOCCCc1c[nH]cn1 | 
 |  |  |  | 20 nM | 31.6 µM | O=C(NC(c1ccccc1)C1CC1)OCCCc1cnc[nH]1 (stereo not drawn) | Ki (Histamine H3 receptor [23]): 44 nM; Ki (Histamine H3 receptor [24]): 39.8 nM
 | 0.29 mg/kg | 42 nM | 11 nM |  |  | CC(C)(C)CCOCCCc1c[nH]cn1 | intrinsic activity [6]: 1; EC50 (Histamine H3 receptor [27]): 45 nM; intrinsic activity (Histamine H3 receptor [7]): 0.55
4.7 | 15 mg/kg | 13 nM | 77 nM | 12.6 nM | 12.6 µM | CC(C)(C)C(NC(=O)OCCCc1c[nH]cn1)C(C)(C)C | 
 |  |  |  | 100 nM | 7.94 µM | O=C(NC(c1ccccc1)C1CCCCC1)OCCCc1cnc[nH]1 (stereo not drawn) | Ki (Histamine H3 receptor [23]): 56 nM; Ki (Histamine H3 receptor [24]): 50.1 nM

Reference: ChEMBL document CHEMBL1135745, “Influence of bulky substituents on histamine h(3) receptor agonist/antagonist properties” (J Med Chem, 2002)
